Experimental data gathered from unrelated publications.
Target: Myosin light chain kinase 2, skeletal/cardiac muscle (MYLK2, Homo sapiens, UniProt Q9H1R3)

Structure (SMILES)	read-out	action	method	tested at	measurement	result
O=C(Nc1cnn(-c2csc(C(=O)NC3COC3)c2)c1)Nc1c(F)cccc1Cl	enzyme activity	inhibitor	–	5 µM	remaining activity	83.5%
COc1cccc(CNC(=O)c2nc3scc(COCc4ccc(C(=O)O)cc4)c3c(=O)[nH]2)c1	cell-free assay	–	competition with immobilised ligand	1 µM	remaining binding	100%
COc1cc2ncnc(Nc3ccc(Oc4ccccc4)c(C)c3C)c2cc1OC	enzyme activity	inhibitor	–	1 µM	inhibition	-5%
Cc1ccc(C(=O)Nc2ccc(CN3CCN(C)CC3)c(C(F)(F)F)c2)cc1C#Cc1cnc2cccnn12	enzyme activity	inhibitor	–	23.5 nM	remaining activity	100%
Clc1ccc(Nc2nnc(Cc3ccncc3)c3ccccc23)cc1	cell-free assay	–	–	0.5 µM	remaining signal	103%
O=C(Nc1cnn(-c2csc(C(=O)NC3COC3)c2)c1)Nc1ccccc1Cl	enzyme activity	inhibitor	–	5 µM	remaining activity	89.9%
NS(=O)(=O)c1cc(NC(=O)C2(c3ccccc3Cl)CC2)ccc1Oc1cccc(Cl)c1	cell-free assay	–	competition with immobilised ligand	1 µM	remaining binding	73%
CCN(CC)CCNC(=O)c1c(C)[nH]c(/C=C2\C(=O)Nc3ccc(F)cc32)c1C	enzyme activity	inhibitor	–	10 µM	inhibition	92%
C=CC(=O)Nc1cc(Nc2nccc(Nc3cc(Cl)c(F)cc3C(C)(C)O)n2)c(OC)cc1N1CC[C@@H](N(C)C)C1	enzyme activity	inhibitor	–	1 µM	inhibition	-9%
Cc1cnc(NC2CCOCC2)nc1-n1cnc(C(=O)NC(CN)c2cc(F)cc(Cl)c2)c1 (stereo not shown)	enzyme activity	inhibitor	radiometric	1 µM	remaining activity	95%
O=C1Nc2ccc(Cl)cc2C1=Cc1cc(Cl)c(O)c(Cl)c1	cell-free assay	–	–	0.5 µM	remaining signal	71.5%
CS(=O)(=O)NCC[C@H](NC(=O)c1cncc2c1cnn2-c1ccc(F)cc1)c1ccnc(S(C)(=O)=O)c1	cell-free assay	–	competition with immobilised ligand	1 µM	remaining binding	93%
Cc1cc(NC(=O)c2cccc3cc(-c4cccc5[nH]nc(N)c45)ccc23)ccc1F	enzyme activity	inhibitor	–	0.1 µM	activity vs control	97%
C[C@H](c1ccnc(Nc2nc3ccc(-c4cc(N(C)C)ncn4)cc3[nH]2)c1)N1CCN(C(=O)CC(F)(F)F)CC1	cell-free assay	–	competition with immobilised ligand	0.1 µM	remaining binding	92%
CC(C)(C)c1nc2c(s1)c1nc(N)ncc1c1ccc(NS(=O)(=O)c3c(F)cccc3F)c(F)c12	enzyme activity	inhibitor	radiometric	1 µM	remaining activity	113%
CN([C@@H]1CCc2c(CC(=O)O)c3cc(S(C)(=O)=O)ccc3n2C1)S(=O)(=O)c1ccc(F)cc1	cell-free assay	–	competition with immobilised ligand	1 µM	remaining binding	100%
CNC(=O)c1cc(Oc2ccc(NC(=O)Nc3ccc(Cl)c(C(F)(F)F)c3)cc2)ccn1	enzyme activity	inhibitor	–	0.3 µM	inhibition	4%
Cn1nc(C(F)(F)F)cc1-c1cnc(N2CCc3cc(S(=O)(=O)Nc4c(F)cc(Cl)cc4F)cc(N4CCCC4=O)c32)nc1	cell-free assay	–	competition with immobilised ligand	1 µM	remaining binding	100%
O=C1NC(=O)c2cc(Nc3ccc(F)cc3)c(Nc3ccc(F)cc3)cc21	cell-free assay	–	–	0.5 µM	remaining signal	98.7%
